Test results published in ChEMBL document CHEMBL4765233, “From Lead to Drug Candidate: Optimization of 3-(Phenylethynyl)-1H-pyrazolo[3,4-d]pyrimidin-4-amine Derivatives as Agents for the Treatment of Triple Negative Breast Cancer” (J Med Chem, 2016).

Tests used:
[1] = test system: MDA-MB-231; test: Antiproliferative activity against human MDA-MB-231 cells assessed as reduction in cell viability incubated for 72 hrs by MTT assay; format: functional, cell-based; conditions: MDA-MB-231, 72 h
Method in brief: (§1)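 MTT viability assay. ATCC cell lines were grown in designated medium with 10% FBS at 37 °C, 5% CO2. Cells seeded at 1500−30000 per well and incubated 24 h, then exposed to compound (0−10 μg/mL) for 72 h. MTT added for 2−4 h. Formazan dissolved in DMSO (adherent) or acidified SDS overnight (suspension), absorbance read at 570 nm. Triplicates; IC50 calculated.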

[2] = test system: MDA-MB-435; test: Antiproliferative activity against human MDA-MB-435 cells assessed as reduction in cell viability incubated for 72 hrs by MTT assay; format: functional, cell-based; conditions: MDA-MB-435, 72 h; method in brief: as §1
[3] = test system: HepG2; test: Antiproliferative activity against human HepG2 cells assessed as reduction in cell viability incubated for 72 hrs by MTT assay; format: ADME, cell-based; conditions: HepG2, 72 h
[4] = test system: MDA-MB-231; test: Antitumor activity against human MDA-MB-231 cells xenografted in SCID mouse assessed as tumor growth inhibition at 40 mg/kg, po qd for 21 days and measured every 3 days; format: functional; conditions: MDA-MB-231, po, 504 h, time 21 day
Method in brief: (§2)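 SCID mice (5−6 weeks) injected subcutaneously with 100 μL of cells at 5 × 10^7/mL. At 150−200 mm3 mice randomized, 6 per group. Oral compounds given in water with 25% PEG400 plus 5% DMSO; paclitaxel given 10 mg/kg/week iv. Tumor volume a×b²/2 and body weight measured every 3 days. Inhibition rate (c−d)/c×100% against vehicle control.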

[5] = Toxicity in SCID mouse xenografted with MDA-MB-231 cells assessed as change in body weight at 40 mg/kg, po qd for 21 days and measured every 3 days; format: organism-based; conditions: in vivo, 504 h, dose 40 mg/kg/day, time 21 day
Method in brief: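 Exponential-phase cells washed and injected subcutaneously (5 × 10^6 cells in 100 μL) into 5–6-week SCID mice. At 150–200 mm3, mice randomised to groups of 6. Oral dosing daily in water with 25% PEG400 and 5% DMSO; paclitaxel 10 mg/kg weekly by tail vein. Body weight measured every 3 days and side effects checked daily.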

[6] = Toxicity in SCID mouse xenografted with MDA-MB-231 cells assessed as animal death at 40 mg/kg, po qd for 21 days; format: organism-based; conditions: in vivo, dose 40 mg/kg/day, time 21 day, read-out: Activity
Method in brief: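 SCID mice aged 5–6 weeks were injected subcutaneously with 100 μL of MDA-MB-231 cells resuspended at 5 × 10^7 per mL. When tumours reached 150–200 mm3, mice were randomised into groups of 3 or 6. Dosing was oral and daily, in sterile water with 25% PEG400 plus 5% DMSO. Side effects were checked daily and body weight every 3 days.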

[7] = molecular target: Voltage-gated inwardly rectifying potassium channel KCNH2 (Homo sapiens, UniProt Q12809); test: Inhibition of human ERG expressed in CHO cells at -80 mV holding potential by automated Qpatch electrophysiological assay
[8] = test system: MDA-MB-231; test: Antitumor activity against human MDA-MB-231 cells xenografted in SCID mouse assessed as tumor growth inhibition at 40 mg/kg, po qd for 15 days and measured every 3 days; format: functional; conditions: MDA-MB-231, po, 360 h, time 15 day; method in brief: as §2
[9] = Toxicity in SCID mouse xenografted with MDA-MB-231 cells assessed as change in body weight at 40 mg/kg, po qd for 15 days and measured every 3 days; format: organism-based; conditions: in vivo, 360 h, dose 40 mg/kg/day, time 15 day
[10] = Toxicity in SCID mouse xenografted with MDA-MB-231 cells assessed as animal death at 40 mg/kg, po qd for 15 days; format: organism-based; conditions: in vivo, dose 40 mg/kg/day, time 15 day, read-out: Activity
[11] = Toxicity in SCID mouse xenografted with MDA-MB-231 cells assessed as change in body weight at 20 mg/kg, po qd for 15 days and measured every 3 days; format: organism-based; conditions: in vivo, 360 h, dose 20 mg/kg/day, time 15 day
[12] = test system: MDA-MB-231; test: Antitumor activity against human MDA-MB-231 cells xenografted in SCID mouse assessed as tumor growth inhibition at 20 mg/kg, po qd for 15 days and measured every 3 days; conditions: MDA-MB-231, po, 360 h, read-out: INH
[13] = Toxicity in SCID mouse xenografted with MDA-MB-231 cells assessed as animal death at 20 mg/kg, po qd for 15 days; format: organism-based; conditions: in vivo, dose 20 mg/kg/day, time 15 day, read-out: Activity
[14] = Half-life in Sprague-Dawley rat at 10 mg/kg, po administered via gavage by LC-MS analysis; format: ADME, organism-based; conditions: in vivo
[15] = AUC (0 to t) in Sprague-Dawley rat at 10 mg/kg, po administered via gavage by LC-MS analysis; format: ADME, organism-based; parameters: dose 10 mg/kg; conditions: in vivo
[16] = AUC (0 to infinity) in Sprague-Dawley rat at 10 mg/kg, po administered via gavage by LC-MS analysis; format: ADME, organism-based; parameters: time infinity, route oral, dose 10 mg/kg; conditions: in vivo
[17] = Tmax in Sprague-Dawley rat at 10 mg/kg, po administered via gavage by LC-MS analysis; format: ADME, organism-based; conditions: in vivo
[18] = Cmax in Sprague-Dawley rat at 10 mg/kg, po administered via gavage by LC-MS analysis; format: ADME, organism-based; parameters: route oral, dose 10 mg/kg; conditions: in vivo

Chain of Voltage-gated inwardly rectifying potassium channel KCNH2 (Q12809 whole entry): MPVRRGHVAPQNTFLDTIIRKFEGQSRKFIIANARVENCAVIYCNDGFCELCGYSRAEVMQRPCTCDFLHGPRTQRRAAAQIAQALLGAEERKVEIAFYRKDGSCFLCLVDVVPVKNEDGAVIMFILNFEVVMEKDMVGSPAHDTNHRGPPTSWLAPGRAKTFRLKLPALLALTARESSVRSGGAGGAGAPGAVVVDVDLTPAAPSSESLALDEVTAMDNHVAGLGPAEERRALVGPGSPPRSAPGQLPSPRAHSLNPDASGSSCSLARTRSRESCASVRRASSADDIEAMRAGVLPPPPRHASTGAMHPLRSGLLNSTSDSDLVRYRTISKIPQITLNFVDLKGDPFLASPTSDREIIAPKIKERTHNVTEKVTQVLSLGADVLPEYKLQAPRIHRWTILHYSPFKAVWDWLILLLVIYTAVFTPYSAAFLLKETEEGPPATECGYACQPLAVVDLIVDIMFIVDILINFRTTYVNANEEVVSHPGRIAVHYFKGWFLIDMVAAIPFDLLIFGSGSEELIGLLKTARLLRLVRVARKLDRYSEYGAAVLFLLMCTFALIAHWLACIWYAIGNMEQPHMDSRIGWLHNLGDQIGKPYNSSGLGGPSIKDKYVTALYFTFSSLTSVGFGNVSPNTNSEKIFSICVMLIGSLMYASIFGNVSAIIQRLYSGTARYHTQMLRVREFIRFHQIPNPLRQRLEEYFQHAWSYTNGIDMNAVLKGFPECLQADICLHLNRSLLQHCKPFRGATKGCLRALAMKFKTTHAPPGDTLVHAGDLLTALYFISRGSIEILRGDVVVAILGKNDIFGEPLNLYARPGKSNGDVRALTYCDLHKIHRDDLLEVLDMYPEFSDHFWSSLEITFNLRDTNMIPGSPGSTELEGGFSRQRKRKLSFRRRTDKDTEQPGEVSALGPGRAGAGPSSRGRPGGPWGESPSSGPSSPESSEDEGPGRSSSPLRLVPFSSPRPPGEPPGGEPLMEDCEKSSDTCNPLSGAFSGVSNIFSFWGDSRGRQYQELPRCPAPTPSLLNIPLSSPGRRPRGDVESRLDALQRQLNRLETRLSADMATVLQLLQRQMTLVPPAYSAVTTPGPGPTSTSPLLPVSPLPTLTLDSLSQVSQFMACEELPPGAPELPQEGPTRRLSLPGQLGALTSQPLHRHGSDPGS

Row | SMILES | IC50 [1] [nM] | IC50 [2] [nM] | IC50 [3] [nM] | inhibition in vivo at 40 mg/kg/day [4] [%] | Activity [5] [%] | mortality at 504 h [6] [%] | IC50 [7] [nM] | inhibition in vivo at 40 mg/kg/day [8] [%] | Activity [9] [%] | mortality at 360 h [10] [%] | Activity [11] [%] | inhibition in vivo at 20 mg/kg/day [12] [%] | mortality at 360 h [13] [%] | half-life [14] [h] | AUC(0-t) [15] [ng·h/mL] | AUC(0-inf) [16] [ng·h/mL] | Tmax [17] [h] | Cmax [18] [ng/mL]
1 | Cc1ccc(NC(=O)c2cccc(C(F)(F)F)c2)cc1C#Cc1nn(C2CCN(C)CC2)c2ncnc(N)c12 | 13 | 80 | > 10000 | 90.7 | -3.1 | 0 | 600 | – | – | – | – | – | – | – | – | – | – | –
2 | Cc1ccc(NC(=O)c2ccc(C)c(C(F)(F)F)c2)cc1C#Cc1nn(C[C@H](C)CO)c2ncnc(N)c12 | 43 | 61 | > 10000 | – | – | – | > 30000 | 97.1 | -11.3 | 0 | – | – | – | – | – | – | – | –
3 | Cc1ccc(NC(=O)c2cccc(C(F)(F)F)c2)cc1C#Cc1nn([C@H]2CC[C@H](O)CC2)c2ncnc(N)c12 | – | – | – | – | – | – | – | 89.1 | 3.1 | 0 | 3.5 | 79.6 | 0 | 4.7 | 960 | 976 | 6 | 128
4 | Cc1ccc(NC(=O)c2cccc(C(F)(F)F)c2)cc1C#Cc1nn([C@H]2CC[C@@H](O)CC2)c2ncnc(N)c12 | – | – | 7900 | – | – | – | – | – | – | – | -2 | 70.2 | 0 | – | – | – | – | –
5 | Cc1ccc(NC(=O)c2ccc(Cl)c(C(F)(F)F)c2)cc1C#Cc1nn([C@H]2CC[C@H](O)CC2)c2ncnc(N)c12 | 16 | 37 | > 10000 | – | – | – | > 30000 | 96.1 | -13.4 | 0 | – | – | – | – | – | – | – | –
